System: U2OS
Assay: Multiplex assay against U2OS
Type: toxicity, cell-based
Conditions: human
In short: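 Phenotypes for tubulin, mitochondrial mass and membrane permeability are expressed as per cents of healthy-nucleus cells. Cells were stained live at seeding with Hoechst33342, BioTracker Green Microtubule Cytoskeleton Dye, MitoTracker Red and Annexin V Alexa Fluor 680, then imaged after compound addition on a CQ1 microscope at 37°C and 5% CO2. Machine-learning gating in CellPathfinder separated Hoechst high-intensity objects from normal cells, divided normal cells by nuclear state (healthy, pyknosed, fragmented) and divided pyknosed cells into mitotic or apoptotic.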

[1] = 12 h, 1 µM, compound concentration 1 uM, replicate 1
[2] = 12 h, 1 µM, compound concentration 1 uM, replicate 2
[3] = 12 h, 10 µM, compound concentration 10 uM, replicate 1
[4] = 12 h, 10 µM, compound concentration 10 uM, replicate 2
[5] = 24 h, 1 µM, compound concentration 1 uM, replicate 1
[6] = 24 h, 1 µM, compound concentration 1 uM, replicate 2
[7] = 24 h, 10 µM, compound concentration 10 uM, replicate 1
[8] = 24 h, 10 µM, compound concentration 10 uM, replicate 2
[9] = 48 h, 1 µM, compound concentration 1 uM, replicate 1
[10] = 48 h, 1 µM, compound concentration 1 uM, replicate 2
[11] = 48 h, 10 µM, compound concentration 10 uM, replicate 1
[12] = 48 h, 10 µM, compound concentration 10 uM, replicate 2

Compound: COC[C@@H](c1ccc(C(F)(F)F)cc1)N1CCN(C2(C)CCN(C(=O)c3c(C)ncnc3C)CC2)C[C@@H]1C.O=C(O)/C=C\C(=O)O [VICRIVIROC MALEATE]
- Population Apoptotic (%) [1]: 82%
- Population Fragmented Nuclei (%) [1]: 34%
- Population Healthy Nuclei (%) [1]: 54%
- Population Hoechst High Intensity Objects (%) [1]: 4%
- Population Membrane Permeable-Phenotype (%) [1]: 8%
- Population Mitochondria Different-Phenotype (%) [1]: 4%
- Population Mitotic Cells (%) [1]: 17%
- Population Normal (%) [1]: 95%
- Population Pyknosed Nuclei (%) [1]: 11%
- Population Tubulin-Different-Phenotype (%) [1]: 3%
- Total Cell Count [1]: 261
- Population Apoptotic (%) [2]: 81%
- Population Fragmented Nuclei (%) [2]: 21%
- Population Healthy Nuclei (%) [2]: 67%
- Population Hoechst High Intensity Objects (%) [2]: 2%
- Population Membrane Permeable-Phenotype (%) [2]: 11%
- Population Mitochondria Different-Phenotype (%) [2]: 14%
- Population Mitotic Cells (%) [2]: 18%
- Population Normal (%) [2]: 97%
- Population Pyknosed Nuclei (%) [2]: 10%
- Population Tubulin-Different-Phenotype (%) [2]: 7%
- Total Cell Count [2]: 105
- Population Apoptotic (%) [3]: 86%
- Population Fragmented Nuclei (%) [3]: 26%
- Population Healthy Nuclei (%) [3]: 65%
- Population Hoechst High Intensity Objects (%) [3]: 1%
- Population Membrane Permeable-Phenotype (%) [3]: 13%
- Population Mitochondria Different-Phenotype (%) [3]: 3%
- Population Mitotic Cells (%) [3]: 13%
- Population Normal (%) [3]: 98%
- Population Pyknosed Nuclei (%) [3]: 8%
- Population Tubulin-Different-Phenotype (%) [3]: 3%
- Total Cell Count [3]: 270
- Population Apoptotic (%) [4]: 33%
- Population Fragmented Nuclei (%) [4]: 28%
- Population Hoechst High Intensity Objects (%) [4]: 2%
- Population Membrane Permeable-Phenotype (%) [4]: 5%
- Population Mitochondria Different-Phenotype (%) [4]: 6%
- Population Mitotic Cells (%) [4]: 66%
- Population Normal (%) [4]: 97%
- Population Pyknosed Nuclei (%) [4]: 6%
- Population Tubulin-Different-Phenotype (%) [4]: 6%
- Total Cell Count [4]: 91
- Population Apoptotic (%) [5]: 77%
- Population Fragmented Nuclei (%) [5]: 25%
- Population Healthy Nuclei (%) [5]: 67%
- Population Hoechst High Intensity Objects (%) [5]: 3%
- Population Membrane Permeable-Phenotype (%) [5]: 5%
- Population Mitochondria Different-Phenotype (%) [5]: 3%
- Population Mitotic Cells (%) [5]: 22%
- Population Normal (%) [5]: 96%
- Population Pyknosed Nuclei (%) [5]: 7%
- Population Tubulin-Different-Phenotype (%) [5]: 2%
- Total Cell Count [5]: 301
- Population Apoptotic (%) [6]: 93%
- Population Fragmented Nuclei (%) [6]: 20%
- Population Healthy Nuclei (%) [6]: 64%
- Population Hoechst High Intensity Objects (%) [6]: 4%
- Population Membrane Permeable-Phenotype (%) [6]: 10%
- Population Mitochondria Different-Phenotype (%) [6]: 14%
- Population Mitotic Cells (%) [6]: 6%
- Population Normal (%) [6]: 95%
- Population Pyknosed Nuclei (%) [6]: 15%
- Population Tubulin-Different-Phenotype (%) [6]: 10%
- Total Cell Count [6]: 111
- Population Apoptotic (%) [7]: 80%
- Population Fragmented Nuclei (%) [7]: 25%
- Population Healthy Nuclei (%) [7]: 68%
- Population Hoechst High Intensity Objects (%) [7]: 1%
- Population Membrane Permeable-Phenotype (%) [7]: 3%
- Population Mitochondria Different-Phenotype (%) [7]: 3%
- Population Mitotic Cells (%) [7]: 19%
- Population Normal (%) [7]: 98%
- Population Pyknosed Nuclei (%) [7]: 6%
- Population Tubulin-Different-Phenotype (%) [7]: 2%
- Total Cell Count [7]: 326
- Population Apoptotic (%) [8]: 83%
- Population Membrane Permeable-Phenotype (%) [8]: 4%
- Population Mitochondria Different-Phenotype (%) [8]: 2%
- Population Mitotic Cells (%) [8]: 16%
- Population Tubulin-Different-Phenotype (%) [8]: 7%
- Total Cell Count [8]: 99
- Population Apoptotic (%) [9]: 78%
- Population Fragmented Nuclei (%) [9]: 20%
- Population Healthy Nuclei (%) [9]: 68%
- Population Hoechst High Intensity Objects (%) [9]: 3%
- Population Membrane Permeable-Phenotype (%) [9]: 3%
- Population Mitochondria Different-Phenotype (%) [9]: 2%
- Population Mitotic Cells (%) [9]: 21%
- Population Normal (%) [9]: 96%
- Population Pyknosed Nuclei (%) [9]: 10%
- Population Tubulin-Different-Phenotype (%) [9]: 1%
- Total Cell Count [9]: 416
- Population Apoptotic (%) [10]: 93%
- Population Fragmented Nuclei (%) [10]: 25%
- Population Healthy Nuclei (%) [10]: 62%
- Population Hoechst High Intensity Objects (%) [10]: 1%
- Population Membrane Permeable-Phenotype (%) [10]: 13%
- Population Mitochondria Different-Phenotype (%) [10]: 11%
- Population Mitotic Cells (%) [10]: 6%
- Population Normal (%) [10]: 98%
- Population Pyknosed Nuclei (%) [10]: 11%
- Population Tubulin-Different-Phenotype (%) [10]: 10%
- Total Cell Count [10]: 142
- Population Apoptotic (%) [11]: 80%
- Population Fragmented Nuclei (%) [11]: 19%
- Population Healthy Nuclei (%) [11]: 70%
- Population Hoechst High Intensity Objects (%) [11]: 2%
- Population Membrane Permeable-Phenotype (%) [11]: 3%
- Population Mitochondria Different-Phenotype (%) [11]: 2%
- Population Mitotic Cells (%) [11]: 20%
- Population Normal (%) [11]: 97%
- Population Pyknosed Nuclei (%) [11]: 9%
- Population Tubulin-Different-Phenotype (%) [11]: 1%
- Total Cell Count [11]: 437
- Population Apoptotic (%) [12]: 93%
- Population Fragmented Nuclei (%) [12]: 18%
- Population Healthy Nuclei (%) [12]: 68%
- Population Hoechst High Intensity Objects (%) [12]: 5%
- Population Mitochondria Different-Phenotype (%) [12]: 6%
- Population Mitotic Cells (%) [12]: 6%
- Population Normal (%) [12]: 94%
- Population Pyknosed Nuclei (%) [12]: 12%
- Population Tubulin-Different-Phenotype (%) [12]: 6%
- Total Cell Count [12]: 140

Source: ChEMBL document CHEMBL5058577, “EUbOPEN Chemogenomics Library 2 (Multiplex)” (2022)
